Measurements from ChEMBL document CHEMBL3576845, “Discovery of Novel Multiacting Topoisomerase I/II and Histone Deacetylase Inhibitors” (ACS Med Chem Lett, 2015).
Active and inactive are the calls of the source. The rule behind the calls is not given here.

How the values were obtained:
[1] = molecular target: DNA topoisomerase 2-alpha (Homo sapiens) (UniProt P11388); experiment: Inhibition of topoisomerase-2alpha (unknown origin)-mediated pBR322 DNA relaxation at 50 uM after 30 mins by agarose gel electrophoresis
Summary of the method: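 Purified Top2α relaxation of supercoiled pBR322 plasmid with compound at 50 μM; etoposide 50 μM as reference; DNA-only and DNA + enzyme lanes as controls; gel read-out; repeated 3 times.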

Histone deacetylase 1 = Histone deacetylase 1 (Homo sapiens, UniProt Q13547); experiment: Inhibition of recombinant full length human HDAC1 (1 to 482) expressed in baculovirus infected insect Sf9 cells using fluorogenic HDAC substrate 3 after 30 mins by fluorescence assay
[2] = molecular target: T1, DNA topoisomerase 1 (Homo sapiens) (UniProt P11387); experiment: Inhibition of topoisomerase1 (unknown origin)-mediated pBR322 DNA relaxation at 50 uM after 15 mins by agarose gel electrophoresis
T1 sequence (whole entry): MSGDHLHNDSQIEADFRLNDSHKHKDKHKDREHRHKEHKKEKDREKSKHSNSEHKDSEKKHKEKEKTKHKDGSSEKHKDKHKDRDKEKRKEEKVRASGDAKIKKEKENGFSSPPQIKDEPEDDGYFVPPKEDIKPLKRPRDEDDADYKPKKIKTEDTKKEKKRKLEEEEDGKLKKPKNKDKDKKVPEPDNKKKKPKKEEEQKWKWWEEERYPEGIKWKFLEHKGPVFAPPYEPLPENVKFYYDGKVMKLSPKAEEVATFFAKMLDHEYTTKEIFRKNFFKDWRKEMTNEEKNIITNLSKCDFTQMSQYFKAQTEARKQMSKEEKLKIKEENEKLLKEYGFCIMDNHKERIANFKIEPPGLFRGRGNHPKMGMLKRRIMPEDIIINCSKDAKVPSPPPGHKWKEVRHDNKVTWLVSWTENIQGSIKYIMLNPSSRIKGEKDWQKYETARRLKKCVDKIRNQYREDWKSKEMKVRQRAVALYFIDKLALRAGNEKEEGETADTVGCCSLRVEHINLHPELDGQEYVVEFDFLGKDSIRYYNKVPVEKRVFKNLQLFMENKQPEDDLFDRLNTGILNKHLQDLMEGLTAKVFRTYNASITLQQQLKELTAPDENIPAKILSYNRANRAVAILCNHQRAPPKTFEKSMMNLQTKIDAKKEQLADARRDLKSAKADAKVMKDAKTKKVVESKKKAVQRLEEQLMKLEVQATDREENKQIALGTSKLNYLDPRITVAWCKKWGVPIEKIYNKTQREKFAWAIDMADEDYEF
Summary of the method: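 Relaxation of supercoiled pBR322 plasmid by purified Top1 with compound at 50 μM; camptothecin 50 μM as reference; DNA-only and DNA + enzyme lanes as controls; gel read-out; repeated 3 times.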

MDA-MB-231 = experiment: Cytotoxicity against human MDA-MB-231 cells assessed as growth inhibition after 72 hrs by MTT assay; assay type: functional, cell-based; conditions: MDA-MB-231, 72 h
HCT-116 [3] = experiment: Cytotoxicity against human HCT116 cells assessed as growth inhibition after 72 hrs by MTT assay; assay type: functional, cell-based; conditions: HCT-116, 72 h
[4] = Cytotoxicity against HLF assessed as growth inhibition after 72 hrs by MTT assay; assay type: functional; conditions: Homo sapiens
HCT-116 [5] = experiment: Induction of apoptosis in human HCT116 cells at 5 uM after 48 hrs by annexin V-FITC/propidium iodide staining-based flow cytometric analysis relative to control; assay type: functional
HCT-116 [6] = experiment: Induction of apoptosis in human HCT116 cells at 5 uM after 24 hrs by annexin V-FITC/propidium iodide staining-based flow cytometric analysis relative to control; assay type: functional
HCT-116 [7] = experiment: Induction of apoptosis in human HCT116 cells assessed as necrotic cells at 5 uM after 24 hrs by annexin V-FITC/propidium iodide staining-based flow cytometric analysis (reference value: 8%); assay type: functional
HCT-116 [8] = experiment: Induction of apoptosis in human HCT116 cells assessed as late apoptotic cells at 5 uM after 24 hrs by annexin V-FITC/propidium iodide staining-based flow cytometric analysis (reference value: 1.05%); assay type: functional
HCT-116 [9] = experiment: Induction of apoptosis in human HCT116 cells assessed as early apoptotic cells at 5 uM after 24 hrs by annexin V-FITC/propidium iodide staining-based flow cytometric analysis (reference value: 2.27%); assay type: functional
[10] = molecular target: Histone deacetylase 3/Nuclear receptor corepressor 2 (HDAC3/NCoR2) (Homo sapiens, UniProt O15379); experiment: Inhibition of recombinant C-terminal His-tagged full length human HDAC3/NcoR2 complex expressed in baculovirus infected insect Sf9 cells using fluorogenic HDAC substrate 3 after 30 mins by fluorescence assay
Histone deacetylase 8 = molecular target: T2, Histone deacetylase 8 (Homo sapiens, UniProt Q9BY41); experiment: Inhibition of recombinant C-terminal His-tagged full length human HDAC8 expressed in baculovirus infected insect Sf9 cells using fluorogenic HDAC class 2a substrate after 30 mins by fluorescence assay
T2 sequence (Q9BY41 whole entry): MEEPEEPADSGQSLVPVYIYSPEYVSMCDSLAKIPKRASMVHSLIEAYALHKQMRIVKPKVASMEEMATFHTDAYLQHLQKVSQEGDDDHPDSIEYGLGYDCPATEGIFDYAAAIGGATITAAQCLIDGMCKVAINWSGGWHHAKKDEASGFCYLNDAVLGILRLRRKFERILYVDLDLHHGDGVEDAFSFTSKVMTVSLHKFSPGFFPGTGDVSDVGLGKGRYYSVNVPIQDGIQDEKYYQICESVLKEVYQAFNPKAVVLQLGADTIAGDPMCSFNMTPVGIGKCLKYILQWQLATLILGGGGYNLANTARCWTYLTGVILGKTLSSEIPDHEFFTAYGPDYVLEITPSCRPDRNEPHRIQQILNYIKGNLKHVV

HCT-116 [11] = experiment: Induction of apoptosis in human HCT116 cells assessed as late apoptotic cells at 5 uM after 48 hrs by annexin V-FITC/propidium iodide staining-based flow cytometric analysis (reference value: 3.03%); assay type: functional
[12] = molecular target: Histone deacetylase (Homo sapiens) (UniProt Q13547+O15379+Q9UBN7+Q92769+Q9UQL6+Q8WUI4+Q9BY41+Q96DB2+P56524+Q9UKV0+Q969S8); experiment: Inhibition of HDAC in human HCT116 cells assessed as induction of histone H3 hyperacetylation at 2.5 to 5 uM after 24 to 48 hrs by Western blot analysis; assay type: cell-based; conditions: HCT-116
Summary of the method: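 HCT116 cells treated 24 h with compound at 2.5 or 5 μM alongside an untreated control; lysates probed by Western blot for acetylated histone H3.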

HCT-116 [13] = experiment: Induction of apoptosis in human HCT116 cells assessed as necrotic cells at 5 uM after 48 hrs by annexin V-FITC/propidium iodide staining-based flow cytometric analysis (reference value: 5.25%); assay type: functional
Histone deacetylase 2 = Histone deacetylase 2 (Homo sapiens, UniProt Q92769); experiment: Inhibition of recombinant C-terminal His-tagged full length human HDAC2 expressed in baculovirus infected insect Sf9 cells using fluorogenic HDAC substrate 3 after 30 mins by fluorescence assay; assay type: cell-based
HCT-116 [14] = experiment: Induction of apoptosis in human HCT116 cells assessed as early apoptotic cells at 5 uM after 48 hrs by annexin V-FITC/propidium iodide staining-based flow cytometric analysis (reference value: 2.76%); assay type: functional
[15] = molecular target: T3, Protein deacetylase HDAC6 (Homo sapiens, UniProt Q9UBN7); experiment: Inhibition of recombinant N-terminal GST-tagged full length human HDAC6 expressed in baculovirus infected insect Sf9 cells using fluorogenic HDAC substrate 3 after 30 mins by fluorescence assay
T3 sequence (Q9UBN7 whole entry): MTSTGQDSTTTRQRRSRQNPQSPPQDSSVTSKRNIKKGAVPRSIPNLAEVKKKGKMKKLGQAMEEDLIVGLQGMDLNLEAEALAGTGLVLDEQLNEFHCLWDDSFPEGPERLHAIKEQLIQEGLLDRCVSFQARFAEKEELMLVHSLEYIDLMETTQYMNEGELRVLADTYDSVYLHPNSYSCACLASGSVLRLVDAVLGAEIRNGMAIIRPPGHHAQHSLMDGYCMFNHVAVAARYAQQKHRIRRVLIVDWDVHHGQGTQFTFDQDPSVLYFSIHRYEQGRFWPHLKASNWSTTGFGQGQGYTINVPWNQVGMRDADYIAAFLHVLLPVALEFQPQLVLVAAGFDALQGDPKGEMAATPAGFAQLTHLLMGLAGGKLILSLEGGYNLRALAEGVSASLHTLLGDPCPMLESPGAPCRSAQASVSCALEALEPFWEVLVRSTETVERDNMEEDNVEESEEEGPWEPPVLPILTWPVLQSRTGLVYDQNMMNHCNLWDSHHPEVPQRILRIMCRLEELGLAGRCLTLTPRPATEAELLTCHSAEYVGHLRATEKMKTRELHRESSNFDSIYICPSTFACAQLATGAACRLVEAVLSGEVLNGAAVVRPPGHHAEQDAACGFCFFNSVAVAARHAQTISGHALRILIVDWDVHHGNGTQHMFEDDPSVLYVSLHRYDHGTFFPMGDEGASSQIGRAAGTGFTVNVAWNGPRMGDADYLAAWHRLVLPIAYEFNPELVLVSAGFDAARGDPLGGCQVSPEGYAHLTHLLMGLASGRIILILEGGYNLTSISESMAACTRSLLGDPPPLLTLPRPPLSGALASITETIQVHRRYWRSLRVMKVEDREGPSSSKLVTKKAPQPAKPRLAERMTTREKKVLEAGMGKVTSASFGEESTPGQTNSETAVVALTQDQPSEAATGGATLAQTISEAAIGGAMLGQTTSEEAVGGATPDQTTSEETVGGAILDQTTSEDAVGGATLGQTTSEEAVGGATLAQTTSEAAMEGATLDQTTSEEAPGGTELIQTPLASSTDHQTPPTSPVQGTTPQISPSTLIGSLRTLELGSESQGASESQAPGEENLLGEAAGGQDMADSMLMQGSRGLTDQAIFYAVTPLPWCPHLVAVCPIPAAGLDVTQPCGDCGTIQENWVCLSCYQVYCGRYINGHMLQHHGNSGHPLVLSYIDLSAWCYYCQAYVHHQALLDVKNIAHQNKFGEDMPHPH

Chain of Histone deacetylase 1 (Q13547 whole entry): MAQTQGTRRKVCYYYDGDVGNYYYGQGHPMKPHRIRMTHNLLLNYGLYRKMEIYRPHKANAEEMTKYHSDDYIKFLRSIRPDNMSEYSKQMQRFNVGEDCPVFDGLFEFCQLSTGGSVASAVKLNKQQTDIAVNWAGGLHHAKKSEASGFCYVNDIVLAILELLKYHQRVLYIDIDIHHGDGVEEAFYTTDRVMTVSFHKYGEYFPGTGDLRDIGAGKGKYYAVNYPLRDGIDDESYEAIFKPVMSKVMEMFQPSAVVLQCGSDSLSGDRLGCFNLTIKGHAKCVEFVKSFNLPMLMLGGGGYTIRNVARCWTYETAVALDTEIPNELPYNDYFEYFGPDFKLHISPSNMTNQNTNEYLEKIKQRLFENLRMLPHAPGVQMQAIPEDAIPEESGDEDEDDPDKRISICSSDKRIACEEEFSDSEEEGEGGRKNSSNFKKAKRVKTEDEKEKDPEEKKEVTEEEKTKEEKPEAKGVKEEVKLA
Chain of DNA topoisomerase 2-alpha (Homo sapiens) (P11388 whole entry): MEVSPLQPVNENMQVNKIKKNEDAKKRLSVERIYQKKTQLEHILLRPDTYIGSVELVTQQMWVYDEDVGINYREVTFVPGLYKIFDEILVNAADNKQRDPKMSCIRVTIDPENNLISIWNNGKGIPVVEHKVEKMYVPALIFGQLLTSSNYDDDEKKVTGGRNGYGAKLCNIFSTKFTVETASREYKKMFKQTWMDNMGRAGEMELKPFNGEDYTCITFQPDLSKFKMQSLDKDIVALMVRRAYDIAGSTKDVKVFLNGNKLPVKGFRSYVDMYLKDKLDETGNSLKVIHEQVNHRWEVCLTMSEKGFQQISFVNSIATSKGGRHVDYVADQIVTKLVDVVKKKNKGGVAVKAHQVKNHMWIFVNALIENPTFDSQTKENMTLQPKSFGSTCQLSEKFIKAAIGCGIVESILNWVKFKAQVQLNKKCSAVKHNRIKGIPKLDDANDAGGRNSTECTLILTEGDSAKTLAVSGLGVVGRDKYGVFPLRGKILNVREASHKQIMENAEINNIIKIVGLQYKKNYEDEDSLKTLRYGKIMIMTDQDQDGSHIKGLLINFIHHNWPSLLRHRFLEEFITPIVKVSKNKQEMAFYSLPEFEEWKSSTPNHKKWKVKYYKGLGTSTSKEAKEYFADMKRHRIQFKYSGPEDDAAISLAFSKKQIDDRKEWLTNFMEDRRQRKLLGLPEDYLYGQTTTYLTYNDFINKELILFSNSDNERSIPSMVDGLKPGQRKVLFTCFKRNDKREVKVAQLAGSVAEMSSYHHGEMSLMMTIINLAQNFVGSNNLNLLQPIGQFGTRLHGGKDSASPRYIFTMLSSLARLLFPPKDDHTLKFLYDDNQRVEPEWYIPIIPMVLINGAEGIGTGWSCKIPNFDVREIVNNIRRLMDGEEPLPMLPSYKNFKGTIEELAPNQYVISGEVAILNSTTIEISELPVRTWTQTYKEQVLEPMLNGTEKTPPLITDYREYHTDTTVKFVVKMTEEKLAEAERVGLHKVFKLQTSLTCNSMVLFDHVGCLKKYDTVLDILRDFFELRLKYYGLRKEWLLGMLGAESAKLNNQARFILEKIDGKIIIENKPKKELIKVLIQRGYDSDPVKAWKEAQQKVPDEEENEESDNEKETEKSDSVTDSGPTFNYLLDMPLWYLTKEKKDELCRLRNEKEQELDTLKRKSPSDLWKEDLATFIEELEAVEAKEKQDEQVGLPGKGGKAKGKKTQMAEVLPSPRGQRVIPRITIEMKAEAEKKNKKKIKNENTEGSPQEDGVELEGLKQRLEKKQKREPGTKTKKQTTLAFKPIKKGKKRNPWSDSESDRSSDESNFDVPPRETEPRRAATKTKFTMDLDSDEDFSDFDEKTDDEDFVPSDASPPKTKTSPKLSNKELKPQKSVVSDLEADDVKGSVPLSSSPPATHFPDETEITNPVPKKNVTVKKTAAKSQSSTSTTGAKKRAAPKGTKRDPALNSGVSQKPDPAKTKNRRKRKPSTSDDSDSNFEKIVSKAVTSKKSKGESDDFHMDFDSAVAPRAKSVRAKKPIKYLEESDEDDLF
Chain of Histone deacetylase 3/Nuclear receptor corepressor 2 (HDAC3/NCoR2) (O15379 whole entry): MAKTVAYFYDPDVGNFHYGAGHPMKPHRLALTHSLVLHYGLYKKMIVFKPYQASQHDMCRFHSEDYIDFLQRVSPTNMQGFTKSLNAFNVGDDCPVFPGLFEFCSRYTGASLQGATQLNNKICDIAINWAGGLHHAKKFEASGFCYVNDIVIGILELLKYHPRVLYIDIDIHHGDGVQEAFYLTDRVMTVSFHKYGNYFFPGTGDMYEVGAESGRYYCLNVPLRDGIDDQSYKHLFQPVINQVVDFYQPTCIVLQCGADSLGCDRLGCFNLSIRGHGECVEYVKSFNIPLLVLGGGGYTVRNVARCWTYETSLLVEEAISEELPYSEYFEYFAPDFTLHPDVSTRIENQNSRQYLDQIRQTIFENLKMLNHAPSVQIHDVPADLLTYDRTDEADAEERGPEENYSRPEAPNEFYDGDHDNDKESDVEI
Chain of Histone deacetylase 3/Nuclear receptor corepressor 2 (HDAC3/NCoR2) (Q9Y618 whole entry, further chain): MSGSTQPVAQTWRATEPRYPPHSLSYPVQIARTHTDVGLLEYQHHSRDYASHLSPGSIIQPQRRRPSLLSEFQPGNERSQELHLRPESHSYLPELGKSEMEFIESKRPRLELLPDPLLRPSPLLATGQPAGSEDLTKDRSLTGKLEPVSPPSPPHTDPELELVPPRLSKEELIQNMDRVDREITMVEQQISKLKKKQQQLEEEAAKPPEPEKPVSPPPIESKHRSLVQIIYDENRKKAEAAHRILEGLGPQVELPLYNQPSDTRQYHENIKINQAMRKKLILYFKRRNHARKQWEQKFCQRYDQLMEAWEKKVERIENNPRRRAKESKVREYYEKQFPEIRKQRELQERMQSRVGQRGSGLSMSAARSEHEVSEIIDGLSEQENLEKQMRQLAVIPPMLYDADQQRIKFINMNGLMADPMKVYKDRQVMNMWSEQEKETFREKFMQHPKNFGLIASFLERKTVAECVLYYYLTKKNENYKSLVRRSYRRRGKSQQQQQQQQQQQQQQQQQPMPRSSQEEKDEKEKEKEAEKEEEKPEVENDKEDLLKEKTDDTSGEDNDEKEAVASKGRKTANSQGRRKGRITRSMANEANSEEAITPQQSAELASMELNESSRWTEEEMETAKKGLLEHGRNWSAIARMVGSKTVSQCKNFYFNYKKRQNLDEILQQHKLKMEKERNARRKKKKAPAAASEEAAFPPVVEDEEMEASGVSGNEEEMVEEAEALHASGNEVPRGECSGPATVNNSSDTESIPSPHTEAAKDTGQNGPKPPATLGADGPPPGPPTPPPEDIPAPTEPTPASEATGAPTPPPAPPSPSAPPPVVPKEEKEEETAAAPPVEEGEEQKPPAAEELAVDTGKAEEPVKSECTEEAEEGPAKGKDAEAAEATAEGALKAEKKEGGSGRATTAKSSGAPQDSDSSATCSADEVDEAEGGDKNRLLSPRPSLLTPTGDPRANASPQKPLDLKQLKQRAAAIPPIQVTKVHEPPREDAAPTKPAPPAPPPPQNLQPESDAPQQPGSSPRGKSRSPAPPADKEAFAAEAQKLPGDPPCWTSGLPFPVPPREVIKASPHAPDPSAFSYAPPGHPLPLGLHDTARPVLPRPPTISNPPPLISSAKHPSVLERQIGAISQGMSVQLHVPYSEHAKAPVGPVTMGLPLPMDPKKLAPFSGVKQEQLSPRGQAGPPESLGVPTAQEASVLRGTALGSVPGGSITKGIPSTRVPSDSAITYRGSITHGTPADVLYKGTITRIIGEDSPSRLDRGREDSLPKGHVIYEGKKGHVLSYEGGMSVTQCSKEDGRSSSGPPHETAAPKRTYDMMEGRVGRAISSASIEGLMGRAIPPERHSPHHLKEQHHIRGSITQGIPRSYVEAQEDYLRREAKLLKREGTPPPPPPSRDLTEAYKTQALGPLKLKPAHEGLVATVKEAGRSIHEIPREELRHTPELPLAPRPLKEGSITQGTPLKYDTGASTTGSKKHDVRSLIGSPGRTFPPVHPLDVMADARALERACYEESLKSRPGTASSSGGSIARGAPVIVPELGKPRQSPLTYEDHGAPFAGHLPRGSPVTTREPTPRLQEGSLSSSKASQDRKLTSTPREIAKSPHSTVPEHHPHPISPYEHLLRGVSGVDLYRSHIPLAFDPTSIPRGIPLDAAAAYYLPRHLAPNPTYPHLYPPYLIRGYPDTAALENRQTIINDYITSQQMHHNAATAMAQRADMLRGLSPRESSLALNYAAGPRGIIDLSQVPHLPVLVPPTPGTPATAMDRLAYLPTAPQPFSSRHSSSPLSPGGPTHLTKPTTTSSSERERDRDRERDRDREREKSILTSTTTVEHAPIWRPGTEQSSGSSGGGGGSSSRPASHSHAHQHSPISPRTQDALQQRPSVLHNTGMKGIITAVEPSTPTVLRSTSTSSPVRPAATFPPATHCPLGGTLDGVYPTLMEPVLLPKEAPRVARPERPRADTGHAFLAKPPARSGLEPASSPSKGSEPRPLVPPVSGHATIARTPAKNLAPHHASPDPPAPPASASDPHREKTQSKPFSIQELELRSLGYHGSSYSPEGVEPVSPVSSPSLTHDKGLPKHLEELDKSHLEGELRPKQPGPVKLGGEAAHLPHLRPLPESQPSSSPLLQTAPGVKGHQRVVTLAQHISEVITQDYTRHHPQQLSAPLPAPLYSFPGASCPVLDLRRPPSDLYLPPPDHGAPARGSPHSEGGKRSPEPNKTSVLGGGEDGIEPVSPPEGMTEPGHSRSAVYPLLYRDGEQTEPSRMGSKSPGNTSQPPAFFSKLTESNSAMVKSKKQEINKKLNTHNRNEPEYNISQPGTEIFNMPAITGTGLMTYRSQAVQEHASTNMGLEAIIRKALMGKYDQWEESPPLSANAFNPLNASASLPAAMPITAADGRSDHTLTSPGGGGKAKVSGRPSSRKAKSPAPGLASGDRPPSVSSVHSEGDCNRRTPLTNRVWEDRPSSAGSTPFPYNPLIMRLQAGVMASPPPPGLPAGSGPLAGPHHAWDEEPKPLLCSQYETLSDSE

Row | inhibition [1] | IC50 (Histone deacetylase 1) [µM] | inhibition [2] | Structure (SMILES) | IC50 (MDA-MB-231) [µM] | IC50 (HCT-116 [3]) [µM] | IC50 [4] [µM] | further results
1 | Active | – | – | COc1cc([C@@H]2c3cc4c(cc3[C@@H](O[C@@H]3O[C@@H]5CO[C@@H](C)O[C@H]5[C@H](O)[C@H]3O)[C@H]3COC(=O)[C@H]23)OCO4)cc(OC)c1O | – | – | – | –
2 | Active | 0.19 | Active | CN1c2ccc(NCc3ccc(-c4noc(CCCCC(=O)NO)n4)cc3)cc2C(=O)N2CCc3c([nH]c4ccc(O)cc34)C21 (centres undefined) | 5.9 | 3.7 | 8.2 | –
3 | Active | 0.093 | Active | CN1c2ccc(NCc3ccc(-c4nnc(CCCCC(=O)NO)o4)cc3)cc2C(=O)N2CCc3c([nH]c4ccc(O)cc34)C21 (centres undefined) | 30 | 4.9 | 26 | –
4 | Active | 0.321 | Active | CN1c2ccc(NCc3ccc(-c4noc(CCCC(=O)NO)n4)cc3)cc2C(=O)N2CCc3c([nH]c4ccc(O)cc34)C21 (centres undefined) | 16 | 3.5 | 6.7 | –
5 | Active | > 10 | inactive | COc1ccc2[nH]c3c(c2c1)CCN1C(=O)c2cc(NC(=O)CCCCCC(=O)NO)ccc2N(C)C31 (centres undefined) | 58 | 35 | 68 | –
6 | Active | – | Active | CN1c2ccc(N)cc2C(=O)N2CCc3c([nH]c4ccc(O)cc34)C21 (centres undefined) | 0.49 | 0.43 | 0.47 | Activity (HCT-116 [5]): 16.39%; Activity (HCT-116 [6]): 11.09%
7 | Active | 0.03 | Active | CN1c2ccc(NCc3ccc(NC(=O)CCCCCCC(=O)NO)cc3)cc2C(=O)N2CCc3c([nH]c4ccc(O)cc34)C21 (centres undefined) | 14 | 2.1 | 13 | –
8 | Active | 0.275 | inactive | COc1ccc2[nH]c3c(c2c1)CCN1C(=O)c2cc(NC(=O)CCCCC(=O)NO)ccc2N(C)C31 (centres undefined) | 36 | 22 | 62 | –
9 | Active | 0.024 | Active | CN1c2ccc(NCc3ccc(-c4noc(CCCCCCC(=O)NO)n4)cc3)cc2C(=O)N2CCc3c([nH]c4ccc(O)cc34)C21 (centres undefined) | 2.3 | 0.41 | 1.3 | Activity (HCT-116 [7]): 2.68%; Activity (HCT-116 [8]): 16.73%; Activity (HCT-116 [9]): 22.59%; IC50 [10]: 0.071 µM; IC50 (Histone deacetylase 8): 2.5 µM; Activity (HCT-116 [11]): 42.14%; inhibition [12]: Active; Activity (HCT-116 [13]): 7.96%; IC50 (Histone deacetylase 2): 0.275 µM; Activity (HCT-116 [14]): 29.76%; IC50 [15]: 0.013 µM
10 | – | – | – | O=C(CCCCCCC(=O)Nc1ccccc1)NO [VORINOSTAT] | – | – | – | Activity (HCT-116 [7]): 1.76%; Activity (HCT-116 [8]): 6.34%; Activity (HCT-116 [9]): 19.2%; Activity (HCT-116 [11]): 35.44%; Activity (HCT-116 [13]): 15.64%; Activity (HCT-116 [14]): 11.37%
11 | Active | > 10 | Active | CN1c2ccc(NCc3ccc(-c4nnc(CCCC(=O)NO)o4)cc3)cc2C(=O)N2CCc3c([nH]c4ccc(O)cc34)C21 (centres undefined) | > 168 | 11 | > 168 | –
12 | Active | 0.089 | Active | CN1c2ccc(NCc3ccc(-c4nnc(CCCCCCC(=O)NO)o4)cc3)cc2C(=O)N2CCc3c([nH]c4ccc(O)cc34)C21 (centres undefined) | 5.7 | 9.7 | 6.1 | –
